pIC50: −log10 of the molar value.
Tests used:
[1] = target: JAK1 (Homo sapiens, UniProt P23458); details: biochemical assays; cited from earlier work
[2] = test system: JAK2; details: read-out: IC50 against JAK2; cited from earlier work
[3] = test system: p-STAT5/p-STAT6 in hPBMCs; assay: γc cytokine-stimulated STAT phosphorylation, Western blot; assay type: cell-based, human; details: fig. S1
Procedure, shortened: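 hPBMCs in RPMI 1640 with 10% FBS at 37°C, 5% CO2, plated 5×10^5 per well. Pretreated 1 h with test compound, then stimulated with IL-2, IL-4, IL-7, IL-9, IL-15 or IL-21. Lysed in RIPA buffer with protease/phosphatase inhibitors. p-STAT5/p-STAT6 by Western blot normalized to GAPDH; three independent experiments.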

Sequence of JAK1 (P23458 whole entry): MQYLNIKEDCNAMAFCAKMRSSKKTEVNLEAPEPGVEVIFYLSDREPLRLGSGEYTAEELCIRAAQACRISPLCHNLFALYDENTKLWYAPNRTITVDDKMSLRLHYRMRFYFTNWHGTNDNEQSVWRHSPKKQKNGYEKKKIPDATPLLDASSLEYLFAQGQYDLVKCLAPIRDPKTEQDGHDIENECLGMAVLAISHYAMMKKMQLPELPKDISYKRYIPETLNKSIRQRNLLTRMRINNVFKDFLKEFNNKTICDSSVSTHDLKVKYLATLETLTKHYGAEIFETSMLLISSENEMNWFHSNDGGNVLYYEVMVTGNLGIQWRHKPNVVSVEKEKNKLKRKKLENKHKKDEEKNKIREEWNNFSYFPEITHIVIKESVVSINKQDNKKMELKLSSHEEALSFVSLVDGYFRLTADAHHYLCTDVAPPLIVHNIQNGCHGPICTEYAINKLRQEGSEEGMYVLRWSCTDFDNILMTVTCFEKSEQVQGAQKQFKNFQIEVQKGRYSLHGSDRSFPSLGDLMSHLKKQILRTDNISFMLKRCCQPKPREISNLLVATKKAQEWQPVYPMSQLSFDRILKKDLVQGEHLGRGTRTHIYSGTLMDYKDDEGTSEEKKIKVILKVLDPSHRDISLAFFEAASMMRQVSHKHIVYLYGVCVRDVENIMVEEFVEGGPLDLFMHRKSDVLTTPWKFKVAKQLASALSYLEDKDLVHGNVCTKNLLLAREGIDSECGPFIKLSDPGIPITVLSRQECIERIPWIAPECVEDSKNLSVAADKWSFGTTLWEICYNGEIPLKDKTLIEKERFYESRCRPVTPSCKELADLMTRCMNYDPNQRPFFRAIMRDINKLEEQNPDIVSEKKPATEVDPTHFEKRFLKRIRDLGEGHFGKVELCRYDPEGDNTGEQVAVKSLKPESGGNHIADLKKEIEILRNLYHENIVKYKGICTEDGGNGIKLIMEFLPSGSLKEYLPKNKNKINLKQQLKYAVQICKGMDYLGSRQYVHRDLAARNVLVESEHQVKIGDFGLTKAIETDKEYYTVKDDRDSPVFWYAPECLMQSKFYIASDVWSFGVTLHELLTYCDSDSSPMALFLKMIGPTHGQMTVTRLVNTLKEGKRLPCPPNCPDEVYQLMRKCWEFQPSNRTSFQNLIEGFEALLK

Row | Structure (SMILES) | preference for JAK1 over JAK2 [1] [fold] | pIC50 [2] | IL-2-induced p-STAT5 levels [3]
1 | CC[C@@H]1CN(C(=O)NCC(F)(F)F)C[C@@H]1c1cnc2cnc3[nH]ccc3n12 [upadacitinib] | 2.4 |  | 
2 | O=C(Nc1nc2cccc(-c3ccc(CN4CCS(=O)(=O)CC4)cc3)n2n1)C1CC1 [filgotinib] | 2.8 |  | 
3 | C=CC(=O)N1C[C@H](Nc2ncnc3[nH]ccc23)CC[C@@H]1C [Ritlecitinib, 1-((2S,5R)-5-((7H-pyrrolo[2,3-d]pyrimidin-4-yl)amino)-2-methylpiperidin-1-yl)prop-2-en-1-one] |  | < 5.00 | potent inhibition
